Measurements: ChEMBL document CHEMBL3272139, “2,5-Bis(3,4-dimethoxybenzyl)cyclopentylamine, a peripheral dopamine blocking agent” (J Med Chem, 1978)
The source made the active and inactive calls.

Tests used:
[1] = species on record: Canis familiaris; assay: Cardiovascular activity in pentobarbital-anesthesized, morphine-premedicated, atropinized, right femoral artery and vein-cannulated mongrel dog assessed as vasodepression; assay type: ADME, organism-based, Canis lupus familiaris; conditions: in vivo
Summary of the method: (§1)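 Mongrel dogs atropinized (1 mg/kg) and checked for autonomic responsiveness with norepinephrine and N-isopropylnorepinephrine (0.1–0.2 µg/kg each). Drugs were given iv via an indwelling venous catheter in 2 mL 0.9% saline. Blood pressure and heart rate were recorded via an arterial catheter. Threshold dose was read from a linear plot of % fall in mean pressure against log dose.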

[2] = species on record: Canis familiaris; assay: Cardiovascular activity in pentobarbital-anesthesized, morphine-premedicated, atropinized, right femoral artery and vein-cannulated mongrel dog assessed as decrease in systolic pressure; assay type: ADME, organism-based, Canis lupus familiaris; conditions: in vivo; summary of the method: as §1
[3] = species on record: Canis familiaris; assay: Cardiovascular activity in pentobarbital-anesthesized, morphine-premedicated, atropinized, right femoral artery and vein-cannulated mongrel dog assessed as decrease in diastolic pressure; assay type: ADME, organism-based, Canis lupus familiaris; conditions: in vivo; summary of the method: as §1
[4] = tested on: Canis familiaris; assay: Cardiovascular activity in pentobarbital-anesthesized, morphine-premedicated, atropinized, right femoral artery and vein-cannulated mongrel dog assessed as decrease in mean blood pressure at 2.4 umol/kg relative to control; assay type: ADME, organism-based, Canis lupus familiaris; set-up: scale not given: the % may be the effect or the level left; conditions: in vivo; summary of the method: as §1
[5] = tested on: Canis familiaris; assay: Cardiovascular activity in pentobarbital-anesthesized, morphine-premedicated, atropinized, right femoral artery and vein-cannulated mongrel dog assessed as time required for decrease in mean blood pressure at 2.4 umol/kg; assay type: ADME, organism-based, Canis lupus familiaris; conditions: in vivo; summary of the method: as §1
[6] = tested on: Canis familiaris; assay: Cardiovascular activity in pentobarbital-anesthesized, morphine-premedicated, atropinized, right femoral artery and vein-cannulated mongrel dog at 95 to 120 umol/kg; assay type: ADME, organism-based, Canis lupus familiaris; conditions: in vivo
[7] = tested on: Canis familiaris; assay: Cardiovascular activity in pentobarbital-anesthesized, morphine-premedicated, atropinized, right femoral artery and vein-cannulated mongrel dog at 95 to 120 umol/kg in presence of haloperidol; assay type: ADME, organism-based, Canis lupus familiaris; conditions: in vivo
[8] = tested on: Canis familiaris; assay: Cardiovascular activity in pentobarbital-anesthesized, morphine-premedicated, atropinized, right femoral artery and vein-cannulated mongrel dog at 95 to 120 umol/kg in presence of metoclopramide; assay type: ADME, organism-based, Canis lupus familiaris; conditions: in vivo
[9] = tested on: Canis familiaris; assay: Cardiovascular activity in pentobarbital-anesthesized, morphine-premedicated, atropinized, right femoral artery and vein-cannulated mongrel dog at 95 to 120 umol/kg in presence of propranolol; assay type: ADME, organism-based, Canis lupus familiaris; conditions: in vivo
[10] = tested on: Canis familiaris; assay: Inhibition of norepinephrine-induced chronotropic effects in pentobarbital-anesthesized, morphine-premedicated, atropinized, right femoral artery and vein-cannulated mongrel dog up to 71 umol/kg; assay type: functional, organism-based; conditions: Canis lupus familiaris
[11] = tested on: Canis familiaris; assay: Inhibition of norepinephrine-induced inotropic effects in pentobarbital-anesthesized, morphine-premedicated, atropinized, right femoral artery and vein-cannulated mongrel dog up to 71 umol/kg; assay type: functional, organism-based; conditions: Canis lupus familiaris
[12] = tested on: Canis familiaris; assay: Inhibition of norepinephrine-induced blood pressure effects in pentobarbital-anesthesized, morphine-premedicated, atropinized, right femoral artery and vein-cannulated mongrel dog up to 71 umol/kg; assay type: functional, organism-based; conditions: Canis lupus familiaris
[13] = tested on: Canis familiaris; assay: Inhibition of N-isopropylnorepinephrine-induced chronotropic effects in pentobarbital-anesthesized, morphine-premedicated, atropinized, right femoral artery and vein-cannulated mongrel dog up to 71 umol/kg; assay type: functional, organism-based; conditions: Canis lupus familiaris
[14] = tested on: Canis familiaris; assay: Inhibition of N-isopropylnorepinephrine-induced inotropic effects in pentobarbital-anesthesized, morphine-premedicated, atropinized, right femoral artery and vein-cannulated mongrel dog up to 71 umol/kg; assay type: functional, organism-based; conditions: Canis lupus familiaris
[15] = tested on: Canis familiaris; assay: Inhibition of N-isopropylnorepinephrine-induced blood pressure effects in pentobarbital-anesthesized, morphine-premedicated, atropinized, right femoral artery and vein-cannulated mongrel dog up to 71 umol/kg; assay type: functional, organism-based; conditions: Canis lupus familiaris
[16] = species on record: Canis familiaris; assay: Cardiovascular activity in pentobarbital-anesthesized, morphine-premedicated, atropinized, right femoral artery and vein-cannulated mongrel dog assessed as threshold dose required for decrease in mean blood pressure; assay type: ADME, organism-based, Canis lupus familiaris; conditions: in vivo; summary of the method: as §1
[17] = species on record: Canis familiaris; assay: Reduction in dopamine-induced depressor response in pentobarbital-anesthesized, morphine-premedicated, atropinized, right femoral artery and vein-cannulated mongrel dog; assay type: functional, organism-based; conditions: Canis lupus familiaris
Summary of the method: (§2)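 Atropinized mongrel dogs pretreated with phenoxybenzamine, 5 mg/kg, to remove the dopamine pressor action. Depressor response was evoked with dopamine, 3 µg/kg iv. Test drug was given iv in 2 mL saline. ED50 was taken from a linear plot of log dose vs % antagonism of the dopamine depressor effect.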

[18] = species on record: Canis familiaris; assay: Reduction in dopamine-induced depressor response in pentobarbital-anesthesized, morphine-premedicated, atropinized, right femoral artery and vein-cannulated mongrel dog assessed as threshold dose required for reduction; assay type: functional, Canis lupus familiaris
[19] = tested on: Canis familiaris; assay: Reduction in dopamine-induced depressor response in pentobarbital-anesthesized, morphine-premedicated, atropinized, right femoral artery and vein-cannulated mongrel dog at 12 to 17 umol/kg in presence of alpha-adrenergic blocker phenoxybenzamine; assay type: functional, organism-based; conditions: Canis lupus familiaris; summary of the method: as §2
[20] = species on record: Canis familiaris; assay: Reduction in dopamine-induced depressor response in pentobarbital-anesthesized, morphine-premedicated, atropinized, right femoral artery and vein-cannulated mongrel dog in presence of alpha-adrenergic blocker phenoxybenzamine; assay type: functional; conditions: Canis lupus familiaris; summary of the method: as §2
[21] = tested on: Canis familiaris; assay: Reduction in dopamine-induced depressor response in pentobarbital-anesthesized, morphine-premedicated, atropinized, right femoral artery and vein-cannulated mongrel dog assessed as half life of drug action at 6 ug/kg; assay type: functional, organism-based; conditions: Canis lupus familiaris
Summary of the method: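 Single atropinized dog given 6 µg/kg test drug iv. Residual blockade was measured every 5 min against a 5 µg/kg dopamine challenge. Half-life came from a linear plot of log residual blockade vs time.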

[22] = tested on: Mus musculus; assay: Potentiation of apomorphine-induced sterotypic climbing in Swiss-Webster mouse at 42.5 to 59.4 umol/kg, ip administered 30 mins prior to apomorphine-challenge measured after 5 mins; assay type: functional, organism-based; conditions: 47.5 to 59.4 umol/kg, in the assay text read “47.5 to 59.4 umol/kg” for “42.5 to 59.4 umol/kg”
Summary of the method: (§3)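 Male Swiss–Webster mice (20–30 g) were dosed ip in 0.9% saline. Thirty minutes later they received apomorphine HCl, 1 mg/kg sc. Each mouse was placed in a wire-mesh cage and scored for vertical climbing after about 5 min of exploration, with two scores per animal averaged. Groups had 10 mice, compared with saline controls by two-tailed Student's t test.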

[23] = tested on: Mus musculus; assay: Potentiation of apomorphine-induced sterotypic climbing in ip dosed Swiss-Webster mouse administered for 7 days; assay type: functional
[24] = tested on: Mus musculus; assay: Reduction in apomorphine-induced sterotypic climbing in Swiss-Webster mouse at 0.1 mg/kg, ip administered 30 mins prior to apomorphine-challenge measured after 5 mins; assay type: functional, organism-based; set-up: dose 0.1 mg/kg; summary of the method: as §3

COc1ccc(CC2CCC(Cc3ccc(OC)c(OC)c3)C2N)cc1OC.Cl (centres undefined)
Activity [1]: Toxic
Activity [2]: Dose-dependent effect
Activity [3]: Dose-dependent effect
Activity [4]: 10%
Time [5]: < 1 min
Activity [6]: Toxic
Activity [7]: Toxic
Activity [8]: Toxic
Activity [9]: Toxic
inhibition [10]: inactive
inhibition [11]: inactive
inhibition [12]: inactive
inhibition [13]: inactive
inhibition [14]: inactive
inhibition [15]: inactive
Activity [16]: 1.2 µmol/kg
Activity [17]: Dose-dependent effect
Activity [18]: 0.7 µmol/kg
Activity [19]: Active
ED50 [20]: 4 µmol/kg
T1/2 [21]: 18 min
Activity [22]: Active
Activity [23]: 5.94 µmol/kg

O=C(CCCN1CCC(O)(c2ccc(Cl)cc2)CC1)c1ccc(F)cc1
Activity [24]: Active
